Experimental data from ChEMBL document CHEMBL1146088 (J Med Chem, 2006).

Columns and labels:
Cannabinoid receptor 1 = Cannabinoid receptor 1 (Homo sapiens, UniProt P21554); assay: Binding affinity to human recombinant CB1 receptor expressed in COS cells; format: cell-based
Rattus norvegicus = organism: Rattus norvegicus; assay: Metabolic stability in rat brain membrane assessed by inhibition of AEA hydrolysis; format: ADME
Outline: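 Mixture extracted with 2 volumes CHCl3/CH3OH 2:1. [14C]ethanolamine in the aqueous phase counted by scintillation. Value is the concentration giving 50% inhibition of hydrolysis.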

RBL-2H3 = assay: Inhibition of AEA uptake in RBL2H3 cells; format: functional, cell-based, Rattus norvegicus, Wistar
Outline: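 RBL-2H3 cells incubated 5 min at 37 °C with [14C]AEA (2.4 µM, 10 000 cpm), with or without varying inhibitor concentrations. Medium extracted with CHCl3/CH3OH 2:1. Residual [14C]AEA in the lyophilized organic phase was measured by scintillation counting as an index of uptake.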

Cannabinoid receptor 2 = Cannabinoid receptor 2 (Homo sapiens, UniProt P34972); assay: Binding affinity to human recombinant CB2 receptor expressed in COS cells; format: cell-based
Chain of Cannabinoid receptor 2 (P34972 whole entry): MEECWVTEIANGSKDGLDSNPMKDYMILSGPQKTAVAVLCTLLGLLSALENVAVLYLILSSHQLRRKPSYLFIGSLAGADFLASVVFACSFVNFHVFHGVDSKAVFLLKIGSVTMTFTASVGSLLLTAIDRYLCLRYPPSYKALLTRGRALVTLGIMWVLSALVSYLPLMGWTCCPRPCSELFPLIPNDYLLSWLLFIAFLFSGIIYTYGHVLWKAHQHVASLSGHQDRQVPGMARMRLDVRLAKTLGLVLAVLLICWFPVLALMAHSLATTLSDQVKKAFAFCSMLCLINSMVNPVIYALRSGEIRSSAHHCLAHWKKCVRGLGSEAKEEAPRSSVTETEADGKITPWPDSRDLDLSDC

[1] = molecular target: T1, Transient receptor potential cation channel subfamily V member 1 (Homo sapiens, UniProt Q8NER1); assay: Maximal agonist activity on human recombinant TRPV1-mediated enhancement of intracellular calcium concentration in HEK293 cells at 10 uM; format: functional, cell-based
T1 sequence (Q8NER1 whole entry): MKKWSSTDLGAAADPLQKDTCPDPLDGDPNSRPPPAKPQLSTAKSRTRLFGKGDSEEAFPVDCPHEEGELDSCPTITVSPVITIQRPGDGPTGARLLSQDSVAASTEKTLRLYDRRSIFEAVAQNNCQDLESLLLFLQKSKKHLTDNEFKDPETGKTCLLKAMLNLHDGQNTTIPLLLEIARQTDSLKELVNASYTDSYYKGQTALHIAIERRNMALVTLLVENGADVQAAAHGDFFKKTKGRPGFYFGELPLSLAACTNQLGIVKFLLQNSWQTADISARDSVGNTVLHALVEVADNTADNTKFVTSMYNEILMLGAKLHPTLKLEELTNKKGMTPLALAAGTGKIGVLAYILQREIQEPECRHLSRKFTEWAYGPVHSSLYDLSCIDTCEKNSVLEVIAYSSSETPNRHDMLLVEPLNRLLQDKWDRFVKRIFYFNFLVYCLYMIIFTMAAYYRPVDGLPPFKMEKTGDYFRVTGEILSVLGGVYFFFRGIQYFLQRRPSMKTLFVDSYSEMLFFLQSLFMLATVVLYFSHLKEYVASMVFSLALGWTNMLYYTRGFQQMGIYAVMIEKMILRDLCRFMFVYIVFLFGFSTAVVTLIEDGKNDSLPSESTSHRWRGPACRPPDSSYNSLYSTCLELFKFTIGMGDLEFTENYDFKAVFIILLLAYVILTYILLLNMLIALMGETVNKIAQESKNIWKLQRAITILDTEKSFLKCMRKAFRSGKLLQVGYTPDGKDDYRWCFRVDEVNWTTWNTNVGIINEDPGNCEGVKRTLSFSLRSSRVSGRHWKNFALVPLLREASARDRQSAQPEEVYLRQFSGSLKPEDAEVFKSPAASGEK
Outline: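 Fluo-3-loaded HEK-293 cells overexpressing human TRPV1, in Tyrode pH 7.4 at 25 °C, fluorescence ex 488/em 540 nm. Compound at 10 µM. Peak rise in intracellular Ca2+ expressed as percent of the response to ionomycin (4 µM).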

[2] = molecular target: T1, Transient receptor potential cation channel subfamily V member 1; assay: Agonist activity on human recombinant TRPV1-mediated enhancement of intracellular calcium concentration in HEK293 cells; format: functional, cell-based
Outline: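 HEK-293 cells stably overexpressing human TRPV1, plated on poly-L-lysine the day before. Loaded 2 h at 25 °C with 4 µM Fluo-3 methyl ester (0.04% Pluronic), washed, trypsinized and resuspended in Tyrode pH 7.4. Stirred-cuvette fluorescence (ex 488/em 540 nm) at 25 °C, read before and after compound at various concentrations. EC50 is the concentration giving half-maximal stimulation.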

[3] = Rattus norvegicus, Brain, read-out: IC50
[4] = Rattus norvegicus, Wistar, RBL-2H3, read-out: IC50

Chain of Cannabinoid receptor 1 (P21554 whole entry): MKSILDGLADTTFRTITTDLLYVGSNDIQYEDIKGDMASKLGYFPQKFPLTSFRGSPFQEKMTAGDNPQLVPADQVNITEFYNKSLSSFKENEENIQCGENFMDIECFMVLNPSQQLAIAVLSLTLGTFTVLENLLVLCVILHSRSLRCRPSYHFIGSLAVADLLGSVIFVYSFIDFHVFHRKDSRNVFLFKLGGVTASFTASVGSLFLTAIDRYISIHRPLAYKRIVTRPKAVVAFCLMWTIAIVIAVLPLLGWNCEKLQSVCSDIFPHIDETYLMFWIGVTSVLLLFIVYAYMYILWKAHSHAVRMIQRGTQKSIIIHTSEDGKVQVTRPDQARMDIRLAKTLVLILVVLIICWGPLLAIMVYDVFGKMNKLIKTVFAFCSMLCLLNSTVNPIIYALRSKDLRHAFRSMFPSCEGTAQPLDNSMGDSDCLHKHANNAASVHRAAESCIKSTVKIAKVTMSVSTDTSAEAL

Structure (SMILES)	Ki (Cannabinoid receptor 1; read-out: Ki) [µM]	IC50 (Rattus norvegicus; [3]) [µM]	IC50 (RBL-2H3; [4]) [µM]	Ki (Cannabinoid receptor 2; read-out: Ki) [µM]	Emax [1] [%]	Ki (Cannabinoid receptor 1; cos)	IC50 (Rattus norvegicus)	IC50 (RBL-2H3; rbl-2h3)	EC50 ([2]; hek293)	Ki (Cannabinoid receptor 2; cos)	EC50 ([2]; read-out: EC50) [nM]
CCCCC/C=C\C/C=C\C/C=C\C/C=C\CCCC(=O)ONCCO	3.5	> 50	> 25	2.4	28						
CCCCCCCCCCCCCCCC(=O)NCCO [PALMIDROL]						Not Active	Not Active	Not Active	Not Active	Not Active	
CCCCC/C=C\C/C=C\C/C=C\C/C=C\CCCC(=O)N(O)CCO	3.9	> 50	> 25	1.9	55.3						260
CCCCC/C=C\C/C=C\C/C=C\C/C=C\CCCC(=O)NOCCO	0.47	25	> 25	0.081	58.5						250
CCCCCCCC/C=C\CCCCCCCC(=O)NOCCO	> 10	> 50	22.5	3.8	50						320
CCCCCCCCCCCCCCCC(=O)N(O)CCO	> 10	> 50	> 25	> 10	37						600
CCCCCCCC/C=C\CCCCCCCC(=O)NCCO [OLEOYLETHANOLAMIDE]	1.1	23	20	> 10	50.1						890
CCCCCCCC/C=C\CCCCCCCC(=O)ONCCO	> 10	> 50	> 25	8.6	14.3						
CCCCCCCCCCCCCCCC(=O)NOCCO	> 10	> 50	> 25	> 10	11.2						
CCCCCCCC/C=C\CCCCCCCC(=O)N(O)CCO	> 10	> 50	20	5.4	53.5						400
CCCCC/C=C\C/C=C\C/C=C\C/C=C\CCCC(=O)NCCO [ANANDAMIDE]		19	14.5		54.7						490
CCCCCCCCCCCCCCCC(=O)ONCCO	> 10	> 50	> 25	> 10	1.8						
